The source made the active and inactive calls. The rule behind the calls is not given here.
Assays:
Ramos [1] = experiment: Antiproliferative activity against human Ramos cells over expressing BTK after 48 hrs by CCK-8 assay; type: functional, cell-based
Summary of the method: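 Cells seeded at 3,000–5,000 per well in RPMI1640 with 10% FBS, held one day at 37 °C and 5% CO₂, then exposed to compound for 48 h. Concentrations ran 1.25 to 40 µM, five replicates per concentration. Read-out is CCK-8 absorbance at 450 nm. IC50 comes from five-point dose-response curves, as the mean of at least three separate experiments.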

Raji = experiment: Antiproliferative activity against human Raji cells over expressing BTK after 48 hrs by CCK-8 assay; type: functional, cell-based
Summary of the method: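 Cells seeded at 3,000–5,000 per well in RPMI1640 with 10% FBS, held one day at 37 °C and 5% CO₂, then exposed to compound for 48 h. Read-out is CCK-8 absorbance at 450 nm. IC50 comes from five-point dose-response curves, as the mean of at least three separate experiments.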

[2] = target: Tyrosine-protein kinase BTK (Homo sapiens, UniProt Q06187); experiment: Inhibition of human recombinant full-length N-terminal His-tagged BTK expressed in baculovirus infected Sf9 insect cells after 60 mins by ADP-Glo kinase assay
Chain of Tyrosine-protein kinase BTK (Q06187 whole entry): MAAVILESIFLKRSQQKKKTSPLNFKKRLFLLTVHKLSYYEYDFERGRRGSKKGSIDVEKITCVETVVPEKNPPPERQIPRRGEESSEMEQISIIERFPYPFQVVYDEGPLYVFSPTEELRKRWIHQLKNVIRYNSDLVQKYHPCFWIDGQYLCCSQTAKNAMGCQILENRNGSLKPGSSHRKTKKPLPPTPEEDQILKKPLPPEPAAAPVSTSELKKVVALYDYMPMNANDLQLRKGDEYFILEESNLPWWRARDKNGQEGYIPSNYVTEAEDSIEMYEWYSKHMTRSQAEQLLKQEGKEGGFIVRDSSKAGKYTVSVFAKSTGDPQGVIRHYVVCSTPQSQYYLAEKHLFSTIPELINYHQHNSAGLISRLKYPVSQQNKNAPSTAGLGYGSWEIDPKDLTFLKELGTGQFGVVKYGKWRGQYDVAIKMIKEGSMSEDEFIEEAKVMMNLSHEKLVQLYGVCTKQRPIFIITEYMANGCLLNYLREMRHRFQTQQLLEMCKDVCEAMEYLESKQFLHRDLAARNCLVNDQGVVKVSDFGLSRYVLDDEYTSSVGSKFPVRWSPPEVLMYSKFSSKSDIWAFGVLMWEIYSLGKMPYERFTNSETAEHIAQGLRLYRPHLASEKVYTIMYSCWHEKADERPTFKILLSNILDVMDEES

Ramos [3] = experiment: Induction of apoptosis in human Ramos cells assessed as late apoptotic cells at 10 uM after 48 hrs by annexin V-FITC/propidium iodide staining-based flow cytometric analysis relative to control; type: functional
Summary of the method: (§1)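 Ramos cells at 3 to 5 × 10⁵ cells/well were exposed for 48 h in medium with 5% FBS, with DMSO as solvent control. Cells were then fixed in ethanol at 4 °C, stained with Annexin V-FITC/propidium iodide and analysed by flow cytometry. One representative experiment is shown.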

Ramos [4] = experiment: Induction of apoptosis in human Ramos cells assessed as viable cells at 10 uM after 48 hrs by annexin V-FITC/propidium iodide staining-based flow cytometric analysis relative to control; type: functional; conditions: read-out: Activity; summary of the method: as §1
Ramos [5] = experiment: Induction of apoptosis in human Ramos cells assessed as necrotic cells at 10 uM after 48 hrs by annexin V-FITC/propidium iodide staining-based flow cytometric analysis (reference value: 0.2%); type: functional; summary of the method: as §1
Ramos [6] = experiment: Induction of apoptosis in human Ramos cells assessed as early apoptotic cells at 10 uM after 48 hrs by annexin V-FITC/propidium iodide staining-based flow cytometric analysis relative to control; type: functional; summary of the method: as §1
PBMC [7] = experiment: Cytotoxicity against human PBMC at 5 to 10 uM after 24 hrs by acridine orange/propidium iodide staining-based fluorescent microscopic analysis relative to control; type: cell-based
Summary of the method: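 PBMC isolated on Lymphoprep (density 1.077 g/ml) from venous blood of one healthy adult, seeded about 2.5 × 10⁵ cells/well in RPMI1640 with 10% FBS. Treated at 5, 10 or 20 µM for 24 h at 37 °C, 5% CO₂, five replicates per concentration. Stained with AO/PI (1.0 µg/mL each, in PBS) for 10 min at room temperature. Live cells counted by fluorescence microscopy and counting chamber.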

Ramos [8] = experiment: Antiproliferative activity against human Ramos cells over expressing BTK at 10 uM after 72 hrs by CCK-8 assay; type: functional, cell-based
Summary of the method: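 Ramos cells in RPMI-1640 with 10% FBS at 37 °C and 5% CO₂ were treated at 5, 10 or 20 µM for 24, 48 and 72 h. Viability was read by CCK-8 against an untreated control.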

Ramos [9] = experiment: Induction of apoptosis in human Ramos cells assessed as necrotic cells at 5 uM after 48 hrs by annexin V-FITC/propidium iodide staining-based flow cytometric analysis (reference value: 0.2%); type: functional
Ramos [10] = experiment: Induction of apoptosis in human Ramos cells assessed as late apoptotic cells at 1 uM after 48 hrs by annexin V-FITC/propidium iodide staining-based flow cytometric analysis relative to control; type: functional
Ramos [11] = experiment: Induction of apoptosis in human Ramos cells assessed as viable cells at 5 uM after 48 hrs by annexin V-FITC/propidium iodide staining-based flow cytometric analysis relative to control; type: functional; conditions: read-out: Activity
Ramos [12] = experiment: Induction of apoptosis in human Ramos cells assessed as early apoptotic cells at 5 uM after 48 hrs by annexin V-FITC/propidium iodide staining-based flow cytometric analysis relative to control; type: functional
Ramos [13] = experiment: Induction of apoptosis in human Ramos cells assessed as late apoptotic cells at 5 uM after 48 hrs by annexin V-FITC/propidium iodide staining-based flow cytometric analysis relative to control; type: functional
PBMC [14] = experiment: Cytotoxicity against human PBMC at 5 to 10 uM after 24 hrs by acridine orange/propidium iodide staining-based fluorescent microscopic analysis; type: cell-based
Summary of the method: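 PBMC were isolated from venous blood of a healthy adult on Lymphoprep (density 1.077 g/ml), washed in PBS and seeded at about 2.5 × 10⁵ cells/well. Cells were treated at 5, 10 or 20 µM, five replicates, for 24 h at 37 °C in RPMI1640 with 10% FBS. Staining was AO/PI, 1.0 µg/mL each, for 10 min at room temperature. Live cells were counted under a fluorescence microscope with a counting chamber.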

Ramos [15] = experiment: Induction of apoptosis in human Ramos cells assessed as early apoptotic cells at 1 uM after 48 hrs by annexin V-FITC/propidium iodide staining-based flow cytometric analysis relative to control; type: functional
Ramos [16] = experiment: Induction of apoptosis in human Ramos cells assessed as necrotic cells at 1 uM after 48 hrs by annexin V-FITC/propidium iodide staining-based flow cytometric analysis (reference value: 0.2%); type: functional
Ramos [17] = experiment: Induction of apoptosis in human Ramos cells assessed as viable cells at 1 uM after 48 hrs by annexin V-FITC/propidium iodide staining-based flow cytometric analysis relative to control; type: functional; conditions: read-out: Activity

SMILES	IC50 (Ramos [1])	IC50 (Raji)	IC50 [2]	further results
C=CC(=O)Nc1cccc(Nc2nc(Nc3ccc(NS(=O)(=O)c4ccc(C)cc4)c(C)c3)ncc2[N+](=O)[O-])c1	38 µM	14.2 µM	0.0486 µM	
C=CC(=O)Nc1cccc(Nc2nc(Nc3ccc(NS(=O)(=O)c4ccc(C)cc4)c(OC)c3)ncc2[N+](=O)[O-])c1	> 40 µM	34.1 µM	> 0.1 µM	
C=CC(=O)Nc1cccc(Nc2nc(Nc3ccc(NS(=O)(=O)c4ccc(F)cc4)c(C)c3)ncc2[N+](=O)[O-])c1	> 40 µM	22.4 µM	0.0854 µM	
C=CC(=O)Nc1cccc(Nc2nc(Nc3ccc(OCCOC)cc3)ncc2F)c1 [SPEBRUTINIB]	18.8 µM			Activity (Ramos [3]): 5.9%; viability at 10 µM (Ramos [4]): 50.9%; Activity (Ramos [5]): 15.6%; Activity (Ramos [6]): 27.7%
C=CC(=O)Nc1cccc(Oc2nc(Nc3ccc(NS(=O)(=O)c4ccc(OC)cc4)cc3)ncc2Cl)c1	> 40 µM	40.9 µM	0.00042 µM	
C=CC(=O)N1CCC[C@@H](n2nc(-c3ccc(Oc4ccccc4)cc3)c3c(N)ncnc32)C1 [IBRUTINIB]	5.88 µM			Activity (Ramos [3]): 7.5%; viability at 10 µM (Ramos [4]): 40.2%; Activity (Ramos [5]): 14.7%; Activity (PBMC [7]): 50%; Activity (Ramos [6]): 37.6%
C=CC(=O)Nc1cccc(Oc2nc(Nc3ccc(NS(=O)(=O)c4ccc(C)cc4)c(C)c3)ncc2Cl)c1	7.23 µM	18.7 µM	0.00105 µM	
C=CC(=O)Nc1cccc(Nc2nc(Nc3ccc(NS(=O)(=O)c4ccc(F)cc4)c(C)c3)ncc2Cl)c1	6.44 µM	10.5 µM	0.0786 µM	
C=CC(=O)Nc1cccc(Nc2nc(Nc3ccc(NS(=O)(=O)c4ccc(F)cc4)c(OC)c3)ncc2Cl)c1	6.49 µM	13.2 µM	0.00118 µM	Activity (Ramos [8]): Active; Activity (Ramos [9]): 13.2%; Activity (Ramos [10]): 4.3%; viability at 5 µM (Ramos [11]): 25%; Activity (Ramos [12]): 7.2%; Activity (Ramos [13]): 54.6%; Activity (PBMC [14]): Non-Toxic; Activity (Ramos [15]): 23.3%; Activity (Ramos [16]): 17%; viability at 1 µM (Ramos [17]): 55.4%

The next lines start with results.

IC50 (Ramos [1])	IC50 (Raji)	IC50 [2]	SMILES	further results
> 40 µM	18.7 µM	0.0238 µM	C=CC(=O)Nc1cccc(Nc2nc(Nc3ccc(NS(=O)(=O)c4ccc(OC)cc4)cc3)ncc2[N+](=O)[O-])c1	
18.8 µM	15.5 µM	0.00914 µM	C=CC(=O)Nc1cccc(Nc2nc(Nc3ccc(NS(=O)(=O)c4ccc(OC)cc4)cc3)ncc2Cl)c1	
> 40 µM	36.9 µM	0.00092 µM	C=CC(=O)Nc1cccc(Nc2nc(Nc3ccc(NS(=O)(=O)c4ccc(OC)cc4)cc3)ncc2F)c1	
> 40 µM	17.4 µM	0.0585 µM	C=CC(=O)Nc1cccc(Nc2nc(Nc3ccc(NS(=O)(=O)c4ccc(C)cc4)cc3)ncc2Cl)c1	
